In ChEMBL document CHEMBL1287734, “Synthesis, molecular modeling and biological evaluation of guanidine derivatives as novel antitubulin agents” (Bioorg Med Chem, 2010):
The source made the active and inactive calls. The calls are words filed in the database; no cut-off is given here.

Experiments:
[1] = Inhibition of bovine brain tubulin polymerization by turbidimetric analysis; set-up: species or system Bos taurus
In short: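 Purified bovine brain tubulin (10 µM) preincubated with varying compound concentrations in glutamate buffer at 30 °C, then cooled to 0 °C. GTP added, mixtures warmed to 30 °C in cuvettes, and assembly followed by turbidity.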

MCF7 [2] = assay: Antiproliferative activity against human MCF7 cells after 48 hrs by MTT assay; format: functional, cell-based; conditions: MCF7, 48 h
In short: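 After 24 h at 37 °C, 5% CO₂, compounds were added at preset concentrations for 48 h. MTT (2.5 mg/mL in PBS) was then added for 4 h, followed by 10% SDS–5% isobutyl alcohol–0.01 M HCl overnight at 37 °C. OD read at 570 nm. Triplicate wells per concentration; each assay run at least three times.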

MCF7 [3] = assay: Cell cycle arrest in human MCF7 cells assessed as accumulation at S phase at 50 nM after 24 hrs by flow cytometry relative to control; format: functional
In short: (§1)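 Cells treated at 50 nM or 500 nM for 24 h, collected and fixed overnight in 70% ethanol at −20 °C. After two PBS washes, RNase A (0.5 mg/mL) and propidium iodide (2.5 µg/mL) were added for 30 min. DNA content was measured by flow cytometry and the percentage of cells in each cycle phase was determined.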

MCF7 [4] = assay: Cell cycle arrest in human MCF7 cells assessed as accumulation at S phase at 500 nM after 24 hrs by flow cytometry relative to control; format: functional; in short: as §1
MCF7 [5] = assay: Cell cycle arrest in human MCF7 cells assessed as accumulation at G1 phase at 500 nM after 24 hrs by flow cytometry relative to control; format: functional; in short: as §1
MCF7 [6] = assay: Cell cycle arrest in human MCF7 cells assessed as accumulation at G2/M phase after 24 hrs by flow cytometry; format: functional, cell-based; in short: as §1
MCF7 [7] = assay: Cell cycle arrest in human MCF7 cells assessed as accumulation at G2/M phase at 500 nM after 24 hrs by flow cytometry relative to control; format: functional; in short: as §1
MCF7 [8] = assay: Cell cycle arrest in human MCF7 cells assessed as accumulation at sub-G1 phase at 50 nM after 24 hrs by flow cytometry relative to control; format: functional; in short: as §1
MCF7 [9] = assay: Cell cycle arrest in human MCF7 cells assessed as accumulation at G2/M phase at 50 nM after 24 hrs by flow cytometry relative to control; format: functional; in short: as §1
MCF7 [10] = assay: Cell cycle arrest in human MCF7 cells assessed as accumulation at G1 phase at 50 nM after 24 hrs by flow cytometry relative to control; format: functional; in short: as §1
MCF7 [11] = assay: Induction of apoptosis in human MCF7 cells assessed as morphological changes at 1 uM after 24 hrs using DAPI staining by fluorescence microscopic analysis; format: functional, cell-based
In short: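 Cells cultured on 6-well plates and treated at 0 or 1.0 µM for 24 h. Fixed in ice-cold 4% paraformaldehyde for 20 min, then permeabilized in 0.1% sodium citrate/0.1% Triton X-100 for 2 min at 4 °C. Stained with DAPI (300 nM) and examined by fluorescence microscopy for nuclear morphology.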

MCF7 [12] = assay: Cell cycle arrest in human MCF7 cells assessed as accumulation at sub-G1 phase at 500 nM after 24 hrs by flow cytometry relative to control; format: functional; in short: as §1
MCF7 [13] = assay: Cell cycle arrest in human MCF7 cells assessed as accumulation at sub-G1 phase after 24 hrs by flow cytometry relative to control; format: functional; in short: as §1
MCF7 [14] = assay: Cell cycle arrest in human MCF7 cells assessed as accumulation at G2/M phase after 24 hrs by flow cytometry relative to control; format: functional; in short: as §1
MCF7 [15] = assay: Cell cycle arrest in human MCF7 cells assessed as accumulation at G1 phase after 24 hrs by flow cytometry relative to control; format: functional; in short: as §1
MCF7 [16] = assay: Cell cycle arrest in human MCF7 cells assessed as accumulation at S phase after 24 hrs by flow cytometry relative to control; format: functional; in short: as §1

SMILES	IC50 [1] [µM]	IC50 (MCF7 [2]) [µM]	further results
COc1cccc(/C=C/C(=N/NC(=N)N)c2ccccc2)c1	130	13	
COc1ccc(/C=C\c2cc(OC)c(OC)c(OC)c2)cc1O [COMBRETASTATIN A4]	2.2		
N=C(N)N/N=C(/C=C/c1ccccc1)c1ccccc1	140	17	
COc1ccc(/C=C/C(=N/NC(=N)N)c2ccccc2)cc1	140	14	
COc1ccc(C(/C=C/c2ccccc2)=N\NC(=N)N)cc1	130	13	
Cc1ccc(C(/C=C/c2ccccc2)=N\NC(=N)N)cc1	150	14	
N=C(N)N/N=C(/C=C/c1cccc([N+](=O)[O-])c1)c1ccccc1	85	6.5	
COc1ccccc1/C=C/C(=N/NC(=N)N)c1ccccc1	84	7.2	
N=C(N)N/N=C(/C=C/c1ccccc1Br)c1ccccc1	52	4.2	
COc1cc2c(c(OC)c1OC)-c1ccc(OC)c(=O)cc1[C@@H](NC(C)=O)CC2 [COLCHICINE]			Activity (MCF7 [13]): 14.58%; Activity (MCF7 [14]): 43.11%; Activity (MCF7 [15]): 8.58%; Activity (MCF7 [16]): 8.16%
N=C(N)N/N=C(/C=C/c1ccccc1Cl)c1ccccc1	55	4.2	
Cc1ccc(/C=C/C(=N/NC(=N)N)c2ccccc2)cc1	170	16	
N=C(N)N/N=C(/C=C/c1cccc(F)c1)c1ccccc1	150	16	

The remaining compounds from weak to strong by IC50 [1], led by results:

IC50 [1] [µM]	IC50 (MCF7 [2]) [µM]	SMILES	further results
42	3.9	N=C(N)N/N=C(/C=C/c1ccccc1F)c1ccccc1	
28	2.5	N=C(N)N/N=C(/C=C/c1ccc(F)cc1)c1ccccc1	
24	1.9	N=C(N)N/N=C(/C=C/c1ccccc1)c1ccc(Cl)c(Cl)c1	
18	1.6	N=C(N)N/N=C(/C=C/c1cccc2ccccc12)c1ccccc1	
16	1.2	N=C(N)N/N=C(/C=C/c1ccc(OCc2ccccc2)cc1)c1ccccc1	
15	0.35	N=C(N)N/N=C(/C=C/c1ccccc1)c1ccc(Cl)cc1	
14	0.7	N=C(N)N/N=C(/C=C/c1ccc(Cl)cc1)c1ccccc1	
12	0.8	N=C(N)N/N=C(/C=C/c1ccc(-c2ccccc2)cc1)c1ccccc1	
10	0.25	N=C(N)N/N=C(/C=C/c1ccc(Br)cc1)c1ccccc1	
8.4	0.09	N=C(N)N/N=C(/C=C/c1ccccc1)c1ccc(Br)cc1	Activity (MCF7 [3]): 14.54%; Activity (MCF7 [4]): 3.14%; Activity (MCF7 [5]): 1.5%; Activity (MCF7 [6]): Dose-dependent effect; Activity (MCF7 [7]): 54.12%; Activity (MCF7 [8]): 2.63%; Activity (MCF7 [9]): 23.38%; Activity (MCF7 [10]): 48.76%; Activity (MCF7 [11]): Active; Activity (MCF7 [12]): 4.52%
